Assay results collected from several papers.
Protocols differ between the studies behind these lines.
BCHE: Cholinesterase (BCHE, Equus caballus, UniProt P81908)
MAP2K3: Dual specificity mitogen-activated protein kinase kinase 3 (MAP2K3, Homo sapiens, UniProt P46734)
SRPK2: SRSF protein kinase 2 (SRPK2, Homo sapiens, UniProt P78362)

| Compound | target | test | conditions | endpoint | result |
| --- | --- | --- | --- | --- | --- |
| CCN(CC)CCCC[C@H](NC(=O)[C@H](CC(C)C)NC(=O)[C@H](C)NC(=O)[C@H](Cc1ccccc1)NC(=O)c1ccc(C(C)(C)C)cc1)C(=O)N[C@@H](CO)C(=O)OC | Transcription initiation factor TFIID subunit 1-like, BD2 (TAF1L, Homo sapiens, UniProt Q8IZX4) | thermal stability, DSF | 25 µM | ΔTm | 0.72 °C |
| C[C@]12CC[C@@H]3c4ccc(OC(=O)N(CCCl)CCCl)cc4CC[C@H]3[C@@H]1CC[C@@H]2OP(=O)(O)O | Tyrosine-protein phosphatase non-receptor type 11 (PTPN11, Homo sapiens, UniProt Q06124) | binding, SPR | – | koff | 0.02 s⁻¹ |
| COc1cc2c(cc1OC)C(=O)N(CC1CCN(Cc3ccccc3)CC1)C2 | BCHE | enzyme activity, inhibitor, Ellman | 1 µM | inhibition | -4.8% |
| C#Cc1n[nH]c2c(-c3cn([C@@H](C)c4ccccn4)c(=O)[nH]c3=O)cc(F)cc12 | BDNF/NT-3 growth factors receptor (NTRK2, Homo sapiens, UniProt Q16620) | enzyme activity, inhibitor | 0.1 µM | inhibition | 3.7% |
| O=c1ccc2ccc3occc3c2o1 | Aldehyde dehydrogenase, dimeric NADP-preferring (ALDH3A1, Homo sapiens, UniProt P30838) | enzyme activity, inhibitor, absorbance | 10 µM | activity vs control | 28.3% |
| COc1cc2c(cc1OC)C(=O)N(CC1CCN(Cc3ccsc3)CC1)C2 | BCHE | enzyme activity, inhibitor, Ellman | 1 µM | inhibition | -6.1% |
| Cc1nn(C)cc1-c1nc2c(N3CCN(Cc4ccc(Cl)cc4)CC3)c(Cl)cnc2[nH]1 | MAP2K3 | binding, competition with immobilised ligand | 1 µM | remaining binding | 100% |
| Nc1ncc(-c2nc(N3CCOCC3)nc(N3CCOCC3)n2)c(C(F)F)n1 | MAP2K3 | binding, competition with immobilised ligand | 10 µM | remaining binding | 78% |
| COc1cc2c(cc1OC)C(=O)N(CC1CCNCC1)C2 | BCHE | enzyme activity, inhibitor, Ellman | 1 µM | inhibition | 6.8% |
| COc1ncccc1-c1cnn2ccc(N3CCN(C(=O)OC(C)C)CC3)nc12 | SRPK2 | binding, competition with immobilised ligand | 1 µM | remaining binding | 28% |
| COc1cccc(CN2CCC(CN3Cc4cc(OC)c(OC)cc4C3=O)CC2)n1 | BCHE | enzyme activity, inhibitor, Ellman | 1 µM | inhibition | -2% |
| Cn1cc(-c2cc(F)cc(N3CCn4c(cc5c4CCCC5)C3=O)c2CO)cc(Nc2ccc(N3CCN(C4COC4)CC3)cn2)c1=O | SRPK2 | enzyme activity, inhibitor | 0.1 µM | inhibition | 3% |
